Laboratory results taken from ChEMBL document CHEMBL2150988, “Preparation and optimization of new 4-(morpholin-4-yl)-(6-oxo-1,6-dihydropyrimidin-2-yl)amide derivatives as PI3Kβ inhibitors” (Bioorg Med Chem Lett, 2012).
pIC50: −log10 of the molar value. In brackets after ≈: the same amount, converted by molar mass.

Legend:
[1] = Apparent permeability across human Caco2/TC7 cells; type: ADME, cell-based; conditions: Caco-2
How it was run: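 Caco-2 TC7 clone monolayers; transport measured in both apical-to-basolateral and basolateral-to-apical directions, giving Papp (nm/s) and an efflux ratio.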

Cytochrome P450 3A4 = Cytochrome P450 3A4 (Homo sapiens, UniProt P08684); test: Inhibition of human recombinant CYP3A4; type: ADME
Chain of Cytochrome P450 3A4 (P08684 whole entry): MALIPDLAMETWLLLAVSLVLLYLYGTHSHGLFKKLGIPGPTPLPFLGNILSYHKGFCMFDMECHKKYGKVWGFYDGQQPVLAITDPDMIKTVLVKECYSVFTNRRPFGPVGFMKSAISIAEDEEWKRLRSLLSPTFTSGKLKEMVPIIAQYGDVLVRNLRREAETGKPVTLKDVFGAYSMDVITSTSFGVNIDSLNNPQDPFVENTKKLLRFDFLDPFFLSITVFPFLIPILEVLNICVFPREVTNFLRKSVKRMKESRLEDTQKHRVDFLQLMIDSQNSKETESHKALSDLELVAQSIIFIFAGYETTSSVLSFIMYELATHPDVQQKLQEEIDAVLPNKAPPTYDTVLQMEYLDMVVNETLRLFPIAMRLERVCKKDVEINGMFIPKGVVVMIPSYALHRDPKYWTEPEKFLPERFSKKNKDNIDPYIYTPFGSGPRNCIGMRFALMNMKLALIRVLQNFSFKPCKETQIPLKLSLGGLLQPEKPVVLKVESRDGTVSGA

[2] = Drug metabolism in mouse liver microsomes after 20 mins; type: ADME, Microsome; conditions: read-out: Drug metabolism
How it was run: (§1)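 Liver microsomes (human or mouse) incubated with compound for 20 min; %lability reported as % of compound metabolized.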

[3] = Equilibrium solubility of the compound in phosphate buffer at pH 7.4 after 16 hrs by HPLC analysis; type: physicochemical
[4] = Drug metabolism in human liver microsomes after 20 mins; type: ADME, Microsome; conditions: read-out: Drug metabolism; how it was run: as §1
[5] = molecular target: Phosphatidylinositol 4,5-bisphosphate 3-kinase catalytic subunit gamma isoform (Homo sapiens, UniProt P48736); test: Inhibition of PI3Kgamma
Chain of Phosphatidylinositol 4,5-bisphosphate 3-kinase catalytic subunit gamma isoform (P48736 whole entry, canonical isoform): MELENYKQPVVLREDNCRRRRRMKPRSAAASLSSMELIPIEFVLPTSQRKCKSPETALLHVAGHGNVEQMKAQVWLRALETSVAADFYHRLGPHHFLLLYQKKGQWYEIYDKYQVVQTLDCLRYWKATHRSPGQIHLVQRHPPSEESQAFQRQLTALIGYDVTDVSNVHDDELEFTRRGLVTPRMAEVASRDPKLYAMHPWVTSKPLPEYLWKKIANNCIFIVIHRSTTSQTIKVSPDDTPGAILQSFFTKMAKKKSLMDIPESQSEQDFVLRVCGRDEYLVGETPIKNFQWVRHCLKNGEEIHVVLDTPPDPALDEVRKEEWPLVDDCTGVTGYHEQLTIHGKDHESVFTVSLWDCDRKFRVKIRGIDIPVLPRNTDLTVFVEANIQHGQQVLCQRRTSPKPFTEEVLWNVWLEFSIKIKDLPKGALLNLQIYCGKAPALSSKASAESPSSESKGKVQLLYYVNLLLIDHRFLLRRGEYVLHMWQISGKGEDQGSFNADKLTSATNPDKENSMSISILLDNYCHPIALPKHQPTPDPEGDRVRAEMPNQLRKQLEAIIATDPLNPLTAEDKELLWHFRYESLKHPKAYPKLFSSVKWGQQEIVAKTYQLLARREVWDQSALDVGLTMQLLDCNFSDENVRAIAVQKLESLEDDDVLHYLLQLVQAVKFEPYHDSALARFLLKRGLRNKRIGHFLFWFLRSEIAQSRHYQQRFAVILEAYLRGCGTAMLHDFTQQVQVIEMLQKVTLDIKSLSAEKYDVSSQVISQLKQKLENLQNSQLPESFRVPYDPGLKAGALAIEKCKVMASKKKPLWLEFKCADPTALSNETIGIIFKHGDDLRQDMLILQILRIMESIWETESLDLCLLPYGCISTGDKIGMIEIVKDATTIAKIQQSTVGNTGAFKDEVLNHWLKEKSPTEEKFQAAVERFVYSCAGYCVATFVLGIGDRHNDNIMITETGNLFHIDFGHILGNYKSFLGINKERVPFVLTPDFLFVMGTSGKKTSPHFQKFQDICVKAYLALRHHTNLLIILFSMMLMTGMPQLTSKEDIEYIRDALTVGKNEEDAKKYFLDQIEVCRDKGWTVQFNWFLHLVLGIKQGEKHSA

[6] = molecular target: Serine/threonine-protein kinase mTOR (Homo sapiens, UniProt P42345); test: Inhibition of mTOR
[7] = Inhibition of Akt phosphorylation at S473 in PTEN deficient human PC3 cells; type: cell-based; conditions: PC-3
[8] = molecular target: Phosphatidylinositol 4,5-bisphosphate 3-kinase catalytic subunit alpha isoform (Homo sapiens, UniProt P42336); test: Inhibition of PI3Kalpha
Chain of Phosphatidylinositol 4,5-bisphosphate 3-kinase catalytic subunit alpha isoform (P42336 whole entry, canonical isoform): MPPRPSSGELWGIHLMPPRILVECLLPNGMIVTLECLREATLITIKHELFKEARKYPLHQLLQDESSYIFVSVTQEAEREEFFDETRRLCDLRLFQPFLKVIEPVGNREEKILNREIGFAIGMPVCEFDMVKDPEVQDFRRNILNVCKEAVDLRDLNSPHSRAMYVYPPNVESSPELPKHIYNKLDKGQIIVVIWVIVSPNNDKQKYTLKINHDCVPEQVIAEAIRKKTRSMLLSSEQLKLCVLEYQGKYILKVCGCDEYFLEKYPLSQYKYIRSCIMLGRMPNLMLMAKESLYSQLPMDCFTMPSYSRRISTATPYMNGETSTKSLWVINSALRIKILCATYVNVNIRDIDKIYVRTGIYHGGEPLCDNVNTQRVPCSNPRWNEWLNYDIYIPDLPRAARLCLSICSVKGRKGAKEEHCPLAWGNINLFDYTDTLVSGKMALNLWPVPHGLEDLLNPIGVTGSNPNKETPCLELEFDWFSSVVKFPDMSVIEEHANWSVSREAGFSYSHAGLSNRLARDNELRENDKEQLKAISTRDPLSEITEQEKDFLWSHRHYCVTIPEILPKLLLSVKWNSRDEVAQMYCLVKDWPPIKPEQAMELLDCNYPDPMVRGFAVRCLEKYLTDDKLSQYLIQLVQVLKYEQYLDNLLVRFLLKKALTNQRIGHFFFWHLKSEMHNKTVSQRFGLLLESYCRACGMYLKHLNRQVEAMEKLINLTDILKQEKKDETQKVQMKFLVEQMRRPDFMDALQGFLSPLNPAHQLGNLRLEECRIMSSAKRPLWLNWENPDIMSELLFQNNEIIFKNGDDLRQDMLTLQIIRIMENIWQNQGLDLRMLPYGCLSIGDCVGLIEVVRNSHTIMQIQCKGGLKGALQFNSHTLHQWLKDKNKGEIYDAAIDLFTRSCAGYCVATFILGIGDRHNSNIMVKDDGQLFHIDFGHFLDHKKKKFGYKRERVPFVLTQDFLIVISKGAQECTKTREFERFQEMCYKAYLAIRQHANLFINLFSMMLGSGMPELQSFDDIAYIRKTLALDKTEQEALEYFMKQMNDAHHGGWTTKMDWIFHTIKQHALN

[9] = molecular target: T1, Phosphatidylinositol 4,5-bisphosphate 3-kinase catalytic subunit delta isoform (Homo sapiens, UniProt O00329); test: Inhibition of PI3Kdelta
T1 sequence (O00329 whole entry): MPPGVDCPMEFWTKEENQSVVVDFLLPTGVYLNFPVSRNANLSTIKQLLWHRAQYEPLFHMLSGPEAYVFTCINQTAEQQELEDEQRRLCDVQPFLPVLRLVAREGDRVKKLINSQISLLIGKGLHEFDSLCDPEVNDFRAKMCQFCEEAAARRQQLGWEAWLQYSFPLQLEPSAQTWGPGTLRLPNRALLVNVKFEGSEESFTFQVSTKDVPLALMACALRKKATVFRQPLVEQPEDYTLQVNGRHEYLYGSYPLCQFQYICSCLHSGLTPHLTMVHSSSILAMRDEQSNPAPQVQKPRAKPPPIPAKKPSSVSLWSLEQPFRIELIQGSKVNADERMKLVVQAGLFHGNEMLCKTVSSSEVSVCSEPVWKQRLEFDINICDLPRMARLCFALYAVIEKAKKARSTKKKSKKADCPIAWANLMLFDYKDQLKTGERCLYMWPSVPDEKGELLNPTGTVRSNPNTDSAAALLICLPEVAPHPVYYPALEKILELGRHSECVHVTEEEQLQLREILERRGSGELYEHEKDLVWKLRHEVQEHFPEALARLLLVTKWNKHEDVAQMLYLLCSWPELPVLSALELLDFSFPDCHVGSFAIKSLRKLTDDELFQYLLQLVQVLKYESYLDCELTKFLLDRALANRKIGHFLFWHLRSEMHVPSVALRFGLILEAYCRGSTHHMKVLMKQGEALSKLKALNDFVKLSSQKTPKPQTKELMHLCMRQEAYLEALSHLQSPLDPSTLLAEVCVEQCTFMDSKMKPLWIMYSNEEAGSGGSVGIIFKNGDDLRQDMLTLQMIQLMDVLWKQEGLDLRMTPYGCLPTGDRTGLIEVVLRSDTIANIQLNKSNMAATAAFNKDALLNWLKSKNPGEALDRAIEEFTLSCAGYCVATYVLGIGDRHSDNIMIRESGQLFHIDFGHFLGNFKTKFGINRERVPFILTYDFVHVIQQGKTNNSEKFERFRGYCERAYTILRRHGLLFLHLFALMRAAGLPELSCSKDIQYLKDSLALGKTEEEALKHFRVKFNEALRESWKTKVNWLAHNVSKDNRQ

[10] = molecular target: Phosphatidylinositol 4,5-bisphosphate 3-kinase catalytic subunit beta isoform (Homo sapiens, UniProt P42338); test: Inhibition of PI3Kbeta
Chain of Phosphatidylinositol 4,5-bisphosphate 3-kinase catalytic subunit beta isoform (P42338 whole entry, canonical isoform): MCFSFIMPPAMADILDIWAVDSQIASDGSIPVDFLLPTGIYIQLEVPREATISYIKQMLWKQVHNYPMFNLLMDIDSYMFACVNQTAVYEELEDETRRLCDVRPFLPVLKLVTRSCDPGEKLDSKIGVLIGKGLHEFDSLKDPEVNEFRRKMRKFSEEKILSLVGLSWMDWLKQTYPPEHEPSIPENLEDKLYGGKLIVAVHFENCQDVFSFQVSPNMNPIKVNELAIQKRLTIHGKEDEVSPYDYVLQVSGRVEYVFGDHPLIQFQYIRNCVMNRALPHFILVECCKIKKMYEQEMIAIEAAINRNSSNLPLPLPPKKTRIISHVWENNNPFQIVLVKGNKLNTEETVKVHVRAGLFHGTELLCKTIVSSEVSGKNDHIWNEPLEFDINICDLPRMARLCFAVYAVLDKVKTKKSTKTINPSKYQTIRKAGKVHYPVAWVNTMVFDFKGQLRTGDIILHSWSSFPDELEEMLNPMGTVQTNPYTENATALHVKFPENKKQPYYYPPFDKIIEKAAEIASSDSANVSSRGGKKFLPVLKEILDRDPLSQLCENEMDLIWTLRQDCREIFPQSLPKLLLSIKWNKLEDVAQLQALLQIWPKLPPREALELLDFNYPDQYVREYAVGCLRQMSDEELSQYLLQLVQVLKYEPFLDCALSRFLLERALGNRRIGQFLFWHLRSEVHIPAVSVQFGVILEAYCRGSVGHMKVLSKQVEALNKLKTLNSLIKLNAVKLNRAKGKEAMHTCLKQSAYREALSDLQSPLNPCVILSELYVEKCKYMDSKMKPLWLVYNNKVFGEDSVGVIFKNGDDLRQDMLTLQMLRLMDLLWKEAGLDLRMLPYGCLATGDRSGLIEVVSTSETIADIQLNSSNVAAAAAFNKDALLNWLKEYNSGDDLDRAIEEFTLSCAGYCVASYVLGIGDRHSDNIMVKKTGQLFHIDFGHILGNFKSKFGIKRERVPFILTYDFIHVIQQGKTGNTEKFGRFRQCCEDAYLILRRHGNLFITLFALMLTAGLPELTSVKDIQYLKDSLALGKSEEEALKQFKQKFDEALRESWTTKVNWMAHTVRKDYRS

[11] = Efflux ratio of permeability […] in human Caco2/TC7 cells; type: ADME, cell-based
How it was run: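 Caco-2 TC7 clone cells grown as a monolayer; compound transport measured in both directions, apical to basolateral (A–B) and basolateral to apical (B–A); apparent permeability (Papp) read out, and efflux ratio derived from the two directional measurements.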

| Papp [1] | pIC50 (Cytochrome P450 3A4) | metabolised at 20 min [2] | solubility thermodynamic at 16 h [3] | metabolised at 20 min [4] | pIC50 [5] | pIC50 [6] | pIC50 [7] | pIC50 [8] | pIC50 [9] | pIC50 [10] | Ratio [11] | Compound |
| --- | --- | --- | --- | --- | --- | --- | --- | --- | --- | --- | --- | --- |
| 0.5 ×10⁻⁶ cm/s | < 4.40 | 4% | 73 µM (≈ 22.9 µg/mL) | 44% | < 5.00 | < 5.00 | 7.17 | – | – | – | – | O=C(Cc1nc(N2CCOCC2)cc(=O)[nH]1)Nc1ccccc1 |
| 0.8 ×10⁻⁶ cm/s | < 4.40 | 18% | 5 µM (≈ 2.06 µg/mL) | 42% | 5.18 | – | 7.42 | 5.38 | 6.53 | 7.59 | – | O=C(Cc1nc(N2CCOCC2)cc(=O)[nH]1)Nc1ccc(F)c(Br)c1 |
| – | – | – | – | – | < 5.00 | – | 6.46 | < 5.00 | 5.61 | 6.85 | – | O=C(Cc1nc(N2CCOCC2)cc(=O)[nH]1)Nc1ccccc1F |
| – | – | 21% | – | 55% | < 5.00 | – | 7.13 | 5.21 | 5.96 | 7.09 | – | O=C(Cc1nc(N2CCOCC2)cc(=O)[nH]1)Nc1cccc(F)c1 |
| 0.6 ×10⁻⁶ cm/s | < 4.40 | 27% | 45 µM (≈ 15 µg/mL) | 24% | < 5.00 | – | 7.51 | 5.54 | 7.07 | 7.89 | – | O=C(Cc1nc(N2CCOCC2)cc(=O)[nH]1)Nc1ccc(F)cc1 |
| – | – | – | – | – | < 5.00 | – | 6.23 | < 5.00 | 5.37 | 6.63 | – | Cc1ccccc1NC(=O)Cc1nc(N2CCOCC2)cc(=O)[nH]1 |
| 1.4 ×10⁻⁶ cm/s | – | 54% | 3 µM (≈ 0.985 µg/mL) | 80% | 5.15 | – | 7.35 | 6.20 | 6.79 | 7.77 | – | Cc1cccc(NC(=O)Cc2nc(N3CCOCC3)cc(=O)[nH]2)c1 |
| – | – | – | – | – | 5.29 | – | 5.85 | 5.64 | 5.56 | 6.40 | – | O=C(Cc1nc(N2CCOCC2)cc(=O)[nH]1)Nc1ccc(Cl)cc1 |
| 0.8 ×10⁻⁶ cm/s | < 4.40 | 22% | 9 µM (≈ 3.14 µg/mL) | 43% | < 5.00 | – | 7.00 | 5.59 | 6.56 | 7.48 | – | O=C(Cc1nc(N2CCOCC2)cc(=O)[nH]1)Nc1cccc(Cl)c1 |
| 0.3 ×10⁻⁶ cm/s | < 4.40 | 47% | 38 µM (≈ 13.1 µg/mL) | 76% | < 5.00 | – | 7.33 | 5.62 | 6.21 | 7.82 | – | COc1cccc(NC(=O)Cc2nc(N3CCOCC3)cc(=O)[nH]2)c1 |
| 1.4 ×10⁻⁶ cm/s | < 4.40 | 38% | 6 µM (≈ 2.36 µg/mL) | 75% | < 5.00 | – | 8.00 | 5.72 | 6.72 | 8.30 | 26 | O=C(Cc1nc(N2CCOCC2)cc(=O)[nH]1)Nc1cccc(Br)c1 |
| 0.8 ×10⁻⁶ cm/s | – | 11% | 3 µM (≈ 1.05 µg/mL) | 25% | < 5.00 | – | 7.26 | 5.42 | 6.87 | 7.28 | – | O=C(Cc1nc(N2CCOCC2)cc(=O)[nH]1)Nc1ccc(F)c(F)c1 |
| 0.6 ×10⁻⁶ cm/s | < 4.40 | 60% | 3 µM (≈ 1.04 µg/mL) | 91% | 5.10 | – | 7.15 | 6.08 | 7.20 | 8.22 | – | Cc1cc(NC(=O)Cc2nc(N3CCOCC3)cc(=O)[nH]2)ccc1F |
| 0.8 ×10⁻⁶ cm/s | – | 14% | 3 µM (≈ 1.1 µg/mL) | 40% | 5.17 | – | 7.72 | 5.72 | 6.86 | 8.70 | – | O=C(Cc1nc(N2CCOCC2)cc(=O)[nH]1)Nc1ccc(F)c(Cl)c1 |
| 0.2 ×10⁻⁶ cm/s | < 4.40 | 28% | 33 µM (≈ 12 µg/mL) | 71% | < 5.00 | – | 7.01 | 5.46 | 6.83 | 8.52 | – | COc1cc(NC(=O)Cc2nc(N3CCOCC3)cc(=O)[nH]2)ccc1F |
| – | – | – | – | – | < 5.00 | – | 5.76 | 5.09 | 5.33 | 6.76 | – | COC(=O)c1cc(NC(=O)Cc2nc(N3CCOCC3)cc(=O)[nH]2)ccc1F |
| – | – | – | – | – | < 5.00 | – | 5.90 | 5.36 | 5.47 | 7.33 | – | O=C(Cc1nc(N2CCOCC2)cc(=O)[nH]1)Nc1ccc(F)c([N+](=O)[O-])c1 |
| – | – | – | – | – | < 5.00 | – | 6.47 | < 5.00 | 5.37 | 6.33 | – | Cn1c(CC(=O)Nc2ccccc2)nc(N2CCOCC2)cc1=O |
| – | – | – | – | – | < 5.00 | – | 6.96 | < 5.00 | 5.83 | 6.61 | – | Cn1c(CC(=O)Nc2ccc(F)cc2)nc(N2CCOCC2)cc1=O |
| – | – | – | – | – | < 5.00 | – | 7.00 | 5.07 | 5.75 | 6.58 | – | Cn1c(CC(=O)Nc2ccc(F)c(F)c2)nc(N2CCOCC2)cc1=O |
| – | – | – | – | – | < 5.00 | – | 7.03 | 5.12 | 5.65 | 6.41 | – | Cn1c(CC(=O)Nc2ccc(F)c(Br)c2)nc(N2CCOCC2)cc1=O |
| – | – | – | – | – | < 5.00 | – | 7.00 | < 5.00 | 5.62 | 6.98 | – | COc1cc(NC(=O)Cc2nc(N3CCOCC3)cc(=O)n2C)ccc1F |
